ChEMBL document CHEMBL4251569, “Camptothecin-psammaplin A hybrids as topoisomerase I and HDAC dual-action inhibitors” (Eur J Med Chem, 2018)
Activity calls are given as the source filed them. No cut-off for these calls is given here.

Legend:
L-428 = assay: cells; type: functional, cell-based; conditions: Homo sapiens, L-428, 72 h
[1] = Cell cycle arrest in human MM487 cells assessed as accumulation at S phase at 0.3 uM after 24 hrs by propidium iodide staining-based flow cytometric method (reference value: 25.2%); type: functional
MM473 [2] = assay: Cell cycle arrest in human MM473 cells assessed as accumulation at G0/G1 phase at 4 uM after 72 hrs by propidium iodide staining-based flow cytometric method (reference value: 80.2%); type: functional
[3] = Induction of apoptosis in human MM487 cells at 0.3 uM after 24 hrs by propidium iodide staining-based flow cytometric method (reference value: 0.5%); type: functional
[4] = Cell cycle arrest in human MM487 cells assessed as accumulation at S phase at 0.3 uM after 48 hrs by propidium iodide staining-based flow cytometric method (reference value: 13.7%); type: functional
A2780 = assay: cells; type: functional, cell-based; conditions: Homo sapiens, A2780, 72 h
Histone deacetylase 1 = Histone deacetylase 1 (Homo sapiens, UniProt Q13547); assay: Inhibition of HDAC1 (unknown origin) using RHKK(Ac)AMC as substrate after 1 to 2 hrs by fluorescence assay
MM473 [5] = assay: Induction of apoptosis in human MM473 cells at 4 uM after 48 hrs by propidium iodide staining-based flow cytometric method (reference value: […]); type: functional
[6] = Cell cycle arrest in human MM487 cells assessed as accumulation at G2/M phase at 0.3 uM after 48 hrs by propidium iodide staining-based flow cytometric method (reference value: 12.5%); type: functional
cells [7] = type: functional, cell-based; conditions: Homo sapiens, MM487, 72 h
MM473 [8] = assay: Induction of apoptosis in human MM473 cells at 4 uM after 72 hrs by propidium iodide staining-based flow cytometric method (reference value: 1.4%); type: functional
HT-29 = assay: Antiproliferative activity against human HT-29 cells after 72 hrs by SRB assay; type: functional, cell-based; conditions: HT-29, 72 h
[9] = Cell cycle arrest in human MM487 cells assessed as accumulation at G0/G1 phase at 0.3 uM after 48 hrs by propidium iodide staining-based flow cytometric method (reference value: 73.8%); type: functional
DG-75 = assay: cells; type: functional, cell-based; conditions: Homo sapiens, DG-75, 72 h
cells [10] = type: functional, cell-based; conditions: Homo sapiens, MINO, 72 h
MM473 [11] = assay: Cell cycle arrest in human MM473 cells assessed as accumulation at S phase at 4 uM after 72 hrs by propidium iodide staining-based flow cytometric method (reference value: 15.1%); type: functional
NCI-H460 = assay: cells; type: functional, cell-based; conditions: Homo sapiens, NCI-H460, 72 h
MM473 [12] = assay: cells; type: functional, cell-based; conditions: Homo sapiens, MM473, 72 h
DU-145 = assay: cells; type: functional, cell-based; conditions: Homo sapiens, DU-145, 72 h
MM473 [13] = assay: Cell cycle arrest in human MM473 cells assessed as accumulation at G2/M at 4 uM after 24 hrs by propidium iodide staining-based flow cytometric method (reference value: 15.7%); type: functional
MM473 [14] = assay: Cell cycle arrest in human MM473 cells assessed as accumulation at S phase at 4 uM after 48 hrs by propidium iodide staining-based flow cytometric method (reference value: 23.9%); type: functional
MM473 [15] = assay: Induction of apoptosis in human MM473 cells at 4 uM after 24 hrs by propidium iodide staining-based flow cytometric method (reference value: 2.5%); type: functional
OCI-Ly3 = assay: cells; conditions: Homo sapiens, OCI-Ly3, 72 h
[16] = Cell cycle arrest in human MM487 cells assessed as accumulation at G0/G1 phase at 0.3 uM after 24 hrs by propidium iodide staining-based flow cytometric method (reference value: 57.9%); type: functional
A-431 = assay: cells; type: functional, cell-based; conditions: Homo sapiens, A-431, 72 h
cells [17] = type: functional, cell-based; conditions: Homo sapiens, A2780/DX, 72 h
[18] = Cell cycle arrest in human MM487 cells assessed as accumulation at G0/G1 phase at 0.3 uM after 72 hrs by propidium iodide staining-based flow cytometric method (reference value: 80%); type: functional
[19] = target: Polyamine deacetylase HDAC10 (Homo sapiens, UniProt Q969S8); assay: Inhibition of HDAC10 (unknown origin) using RHKK(Ac)AMC as substrate after 1 to 2 hrs by fluorescence assay
cells [20] = type: functional, cell-based; conditions: Homo sapiens, 72 h
Histone deacetylase 2 = Histone deacetylase 2 (Homo sapiens, UniProt Q92769); assay: Inhibition of HDAC2 (unknown origin) using RHKK(Ac)AMC as substrate after 1 to 2 hrs by fluorescence assay
Mus musculus = assay: Toxicity in CD1 nude mouse xenografted with human MM473 cells assessed as body weight loss at 90 mg/kg, iv administered every 4 days per week for 3 weeks measured during compound dosing and on day 40 post last dose; type: organism-based; conditions: in vivo
Summary of the method: (§1)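 MM473 mesothelioma cells (F-10, 10% FBS, G418; mycoplasma-checked, >95% viable) injected intrapleurally, 1x10⁶ in 200 µl M199 per CD-1 nude mouse. Treatment i.v. from day 15 when tumours were growing, in 10% 1:1 ethanol–Cremophor in saline, q4dx3w; vehicle control. Tumour burden followed weekly by IVIS bioluminescence after i.p. D-luciferin (100 µL/10 g), as average radiance; body weight recorded.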

JeKo-1 = assay: cells; type: functional, cell-based; conditions: Homo sapiens, JeKo-1, 72 h
MM473 [21] = assay: Cell cycle arrest in human MM473 cells assessed as accumulation at G0/G1 phase at 4 uM after 48 hrs by propidium iodide staining-based flow cytometric method (reference value: 71.8%); type: functional
MM473 [22] = assay: Cell cycle arrest in human MM473 cells assessed as accumulation at G0/G1 phase at 4 uM after 24 hrs by propidium iodide staining-based flow cytometric method (reference value: 54.5%); type: functional
MM473 [23] = assay: Antitumor activity against human MM473 cells xenografted in CD1 nude mouse assessed as inhibition of tumor volume at 90 mg/kg, iv administered every 4 days per week for 3 weeks measured 10 days post last dose by luciferase reporter assay relative to vehicle-treated control; type: functional
Summary of the method: as §1

Histone deacetylase 4 = Histone deacetylase 4 (Homo sapiens, UniProt P56524); assay: Inhibition of HDAC4 (unknown origin) using fluorogenic substrate after 1 to 2 hrs by fluorescence assay
Summary of the method: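 Purified HDAC4 preincubated with compound (10 concentrations from 10 µM, triplicate, final 1% DMSO) in 50 mM Tris-HCl pH 8.0, 137 mM NaCl, 2.7 mM KCl, 1 mM MgCl2, 1 mg/ml BSA. Class 2a trifluoroacetyl-lysine fluorogenic substrate added and incubated 1–2 h at 30 °C. Developer with TMP269 stops the reaction; fluorescence read at ex 360/em 460 at plateau. Activity is relative to DMSO, and IC50 comes from a sigmoidal fit.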

CAPAN-1 = assay: cells; type: functional, cell-based; conditions: Homo sapiens, CAPAN-1, 72 h
[24] = target: Histone deacetylase (HDAC1 and HDAC2) (Homo sapiens) (UniProt Q13547+Q92769); assay: Inhibition of HDAC1/2 in human MM473 cells assessed as increase in hyperacetylation of nuclear histone H4 at 0.2 to 0.5 uM after 24 hrs by Western blot method; type: cell-based
Summary of the method: (§2)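 MM473 cells treated 24 h (0.2 and 0.5 µM), lysed in NP-40 or RIPA with protease/phosphatase inhibitors; 40 µg protein run on SDS-PAGE, transferred to nitrocellulose, blocked in 5% milk/TBST, probed overnight for acetyl-H4, H4, acetyl-tubulin and α-tubulin, HRP secondaries, ECL chemiluminescence; band density normalised to α-tubulin.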

MM473 [25] = assay: Cell cycle arrest in human MM473 cells assessed as accumulation at G2/M phase at 4 uM after 72 hrs by propidium iodide staining-based flow cytometric method (reference value: 4.6%); type: functional
[26] = Cell cycle arrest in human MM487 cells assessed as accumulation at G2/M phase at 0.3 uM after 72 hrs by propidium iodide staining-based flow cytometric method (reference value: 5.4%); type: functional
U2932 = assay: cells; type: functional, cell-based; conditions: Homo sapiens, U2932, 72 h
NB-4 = assay: cells; type: functional, cell-based; conditions: Homo sapiens, NB-4, 72 h
HepG2 = assay: Antiproliferative activity against human HepG2 cells after 72 hrs by SRB assay; type: functional, cell-based; conditions: HepG2, 72 h
[27] = target: Protein deacetylase HDAC6 (Homo sapiens) (UniProt Q9UBN7); assay: Inhibition of HDAC6 in human MM473 cells assessed as increase in hyperacetylation of cytoplasmic alpha-tubulin at 0.2 to 0.5 uM after 24 hrs by Western blot method; type: cell-based
Summary of the method: as §2

[28] = Cell cycle arrest in human MM487 cells assessed as accumulation at S phase at 0.3 uM after 72 hrs by propidium iodide staining-based flow cytometric method (reference value: 14.6%); type: functional
[29] = target: Protein deacetylase HDAC6 (Homo sapiens, UniProt Q9UBN7); assay: Inhibition of HDAC6 (unknown origin) using RHKK(Ac)AMC as substrate after 1 to 2 hrs by fluorescence assay
[30] = Induction of apoptosis in human MM487 cells at 0.3 uM after 72 hrs by propidium iodide staining-based flow cytometric method (reference value: 0.6%); type: functional
[31] = Cell cycle arrest in human MM487 cells assessed as accumulation at G2/M at 0.3 uM after 24 hrs by propidium iodide staining-based flow cytometric method (reference value: 16.9%); type: functional
KM-H2 = assay: cells; conditions: Homo sapiens, KM-H2, 72 h
MM473 [32] = assay: Cell cycle arrest in human MM473 cells assessed as accumulation at S phase at 4 uM after 24 hrs by propidium iodide staining-based flow cytometric method (reference value: 29.8%); type: functional
MM473 [33] = assay: Cell cycle arrest in human MM473 cells assessed as accumulation at G2/M phase at 4 uM after 48 hrs by propidium iodide staining-based flow cytometric method (reference value: 4.3%); type: functional
HeLa = assay: cells; type: functional, cell-based; conditions: Homo sapiens, 72 h
[34] = Induction of apoptosis in human MM487 cells at 0.3 uM after 48 hrs by propidium iodide staining-based flow cytometric method (reference value: 0.3%); type: functional
cells [35] = type: functional, cell-based; conditions: Homo sapiens, 72 h; remark: listed apart in the source

Chain of Histone deacetylase 1 (Q13547 whole entry): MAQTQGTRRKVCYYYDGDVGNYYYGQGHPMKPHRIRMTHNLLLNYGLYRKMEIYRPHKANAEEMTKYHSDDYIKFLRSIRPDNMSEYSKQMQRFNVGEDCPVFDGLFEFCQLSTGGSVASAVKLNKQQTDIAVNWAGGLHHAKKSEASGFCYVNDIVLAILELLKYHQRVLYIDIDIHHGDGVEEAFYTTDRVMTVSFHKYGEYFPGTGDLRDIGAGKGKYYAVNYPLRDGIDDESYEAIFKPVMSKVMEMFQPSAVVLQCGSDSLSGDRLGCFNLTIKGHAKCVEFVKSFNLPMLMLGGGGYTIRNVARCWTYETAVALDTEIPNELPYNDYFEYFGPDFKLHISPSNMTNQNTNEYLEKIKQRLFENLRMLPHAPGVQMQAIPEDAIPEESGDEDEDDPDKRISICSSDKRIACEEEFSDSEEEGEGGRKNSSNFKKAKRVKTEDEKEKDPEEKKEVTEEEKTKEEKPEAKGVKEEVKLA
Chain of Histone deacetylase (HDAC1 and HDAC2) (Homo sapiens) (Q13547 whole entry, looked up): as the sequence (Q13547 whole entry) above
Chain of Histone deacetylase (HDAC1 and HDAC2) (Homo sapiens) (Q92769 whole entry, looked up): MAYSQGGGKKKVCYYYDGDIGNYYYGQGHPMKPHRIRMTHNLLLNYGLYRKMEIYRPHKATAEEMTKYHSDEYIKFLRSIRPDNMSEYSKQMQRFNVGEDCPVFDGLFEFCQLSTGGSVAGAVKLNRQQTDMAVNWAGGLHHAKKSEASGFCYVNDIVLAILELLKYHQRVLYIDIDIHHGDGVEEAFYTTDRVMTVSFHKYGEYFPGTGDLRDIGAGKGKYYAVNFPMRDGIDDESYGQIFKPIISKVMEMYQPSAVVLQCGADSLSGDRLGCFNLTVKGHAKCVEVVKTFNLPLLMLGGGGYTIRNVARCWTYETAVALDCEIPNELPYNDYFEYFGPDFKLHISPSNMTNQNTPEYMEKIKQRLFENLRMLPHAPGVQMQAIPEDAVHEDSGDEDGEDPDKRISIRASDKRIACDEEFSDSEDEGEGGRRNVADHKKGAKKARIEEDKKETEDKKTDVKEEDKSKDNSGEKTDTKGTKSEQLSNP
Chain of Polyamine deacetylase HDAC10 (Q969S8 whole entry): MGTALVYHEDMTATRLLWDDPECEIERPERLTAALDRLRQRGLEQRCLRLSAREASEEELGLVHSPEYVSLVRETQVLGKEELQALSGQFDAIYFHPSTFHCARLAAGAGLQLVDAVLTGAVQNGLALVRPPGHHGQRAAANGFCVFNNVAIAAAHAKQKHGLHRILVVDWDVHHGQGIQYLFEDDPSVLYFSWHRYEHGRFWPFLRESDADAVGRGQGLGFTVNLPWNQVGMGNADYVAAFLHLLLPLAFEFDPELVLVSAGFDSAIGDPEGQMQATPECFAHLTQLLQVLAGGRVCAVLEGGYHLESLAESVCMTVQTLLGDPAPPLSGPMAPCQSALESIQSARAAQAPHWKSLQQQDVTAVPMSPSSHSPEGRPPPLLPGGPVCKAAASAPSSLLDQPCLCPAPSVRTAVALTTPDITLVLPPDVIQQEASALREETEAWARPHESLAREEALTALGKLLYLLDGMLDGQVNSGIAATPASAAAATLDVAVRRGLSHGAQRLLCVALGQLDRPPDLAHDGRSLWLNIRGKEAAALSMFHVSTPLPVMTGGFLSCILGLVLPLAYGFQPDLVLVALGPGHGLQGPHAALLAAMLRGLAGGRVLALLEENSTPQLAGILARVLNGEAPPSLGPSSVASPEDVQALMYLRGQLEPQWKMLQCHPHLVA
Chain of Histone deacetylase 4 (P56524 whole entry): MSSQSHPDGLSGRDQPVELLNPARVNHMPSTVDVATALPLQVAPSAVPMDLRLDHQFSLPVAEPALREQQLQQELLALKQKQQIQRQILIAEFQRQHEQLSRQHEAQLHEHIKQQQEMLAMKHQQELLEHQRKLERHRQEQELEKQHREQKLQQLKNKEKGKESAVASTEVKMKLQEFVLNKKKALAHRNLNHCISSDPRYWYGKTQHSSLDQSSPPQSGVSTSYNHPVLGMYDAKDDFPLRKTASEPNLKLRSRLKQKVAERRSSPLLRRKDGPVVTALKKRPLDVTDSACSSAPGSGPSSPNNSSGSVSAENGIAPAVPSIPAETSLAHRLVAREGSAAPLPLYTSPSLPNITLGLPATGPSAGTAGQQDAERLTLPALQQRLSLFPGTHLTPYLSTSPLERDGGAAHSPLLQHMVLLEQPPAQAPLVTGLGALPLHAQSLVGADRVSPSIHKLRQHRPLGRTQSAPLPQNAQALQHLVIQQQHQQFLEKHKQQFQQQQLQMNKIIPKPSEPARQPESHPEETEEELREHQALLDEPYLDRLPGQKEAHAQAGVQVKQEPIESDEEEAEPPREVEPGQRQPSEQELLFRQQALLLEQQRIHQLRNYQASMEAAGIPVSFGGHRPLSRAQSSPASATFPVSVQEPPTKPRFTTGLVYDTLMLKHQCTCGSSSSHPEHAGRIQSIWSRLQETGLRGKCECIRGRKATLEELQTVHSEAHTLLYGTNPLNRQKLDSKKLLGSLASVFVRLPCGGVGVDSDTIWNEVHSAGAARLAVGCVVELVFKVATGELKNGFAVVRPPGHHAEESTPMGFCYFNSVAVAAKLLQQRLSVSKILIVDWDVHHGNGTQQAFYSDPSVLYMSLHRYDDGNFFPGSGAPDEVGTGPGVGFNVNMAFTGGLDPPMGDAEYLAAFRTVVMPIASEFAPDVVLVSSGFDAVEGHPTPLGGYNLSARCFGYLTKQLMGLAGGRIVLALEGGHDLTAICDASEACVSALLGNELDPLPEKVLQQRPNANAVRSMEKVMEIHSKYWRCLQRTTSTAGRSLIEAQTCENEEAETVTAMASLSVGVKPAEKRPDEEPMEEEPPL
Chain of Histone deacetylase 2 (Q92769 whole entry): as the sequence (Q92769 whole entry, looked up) above
Chain of Protein deacetylase HDAC6 (Q9UBN7 whole entry): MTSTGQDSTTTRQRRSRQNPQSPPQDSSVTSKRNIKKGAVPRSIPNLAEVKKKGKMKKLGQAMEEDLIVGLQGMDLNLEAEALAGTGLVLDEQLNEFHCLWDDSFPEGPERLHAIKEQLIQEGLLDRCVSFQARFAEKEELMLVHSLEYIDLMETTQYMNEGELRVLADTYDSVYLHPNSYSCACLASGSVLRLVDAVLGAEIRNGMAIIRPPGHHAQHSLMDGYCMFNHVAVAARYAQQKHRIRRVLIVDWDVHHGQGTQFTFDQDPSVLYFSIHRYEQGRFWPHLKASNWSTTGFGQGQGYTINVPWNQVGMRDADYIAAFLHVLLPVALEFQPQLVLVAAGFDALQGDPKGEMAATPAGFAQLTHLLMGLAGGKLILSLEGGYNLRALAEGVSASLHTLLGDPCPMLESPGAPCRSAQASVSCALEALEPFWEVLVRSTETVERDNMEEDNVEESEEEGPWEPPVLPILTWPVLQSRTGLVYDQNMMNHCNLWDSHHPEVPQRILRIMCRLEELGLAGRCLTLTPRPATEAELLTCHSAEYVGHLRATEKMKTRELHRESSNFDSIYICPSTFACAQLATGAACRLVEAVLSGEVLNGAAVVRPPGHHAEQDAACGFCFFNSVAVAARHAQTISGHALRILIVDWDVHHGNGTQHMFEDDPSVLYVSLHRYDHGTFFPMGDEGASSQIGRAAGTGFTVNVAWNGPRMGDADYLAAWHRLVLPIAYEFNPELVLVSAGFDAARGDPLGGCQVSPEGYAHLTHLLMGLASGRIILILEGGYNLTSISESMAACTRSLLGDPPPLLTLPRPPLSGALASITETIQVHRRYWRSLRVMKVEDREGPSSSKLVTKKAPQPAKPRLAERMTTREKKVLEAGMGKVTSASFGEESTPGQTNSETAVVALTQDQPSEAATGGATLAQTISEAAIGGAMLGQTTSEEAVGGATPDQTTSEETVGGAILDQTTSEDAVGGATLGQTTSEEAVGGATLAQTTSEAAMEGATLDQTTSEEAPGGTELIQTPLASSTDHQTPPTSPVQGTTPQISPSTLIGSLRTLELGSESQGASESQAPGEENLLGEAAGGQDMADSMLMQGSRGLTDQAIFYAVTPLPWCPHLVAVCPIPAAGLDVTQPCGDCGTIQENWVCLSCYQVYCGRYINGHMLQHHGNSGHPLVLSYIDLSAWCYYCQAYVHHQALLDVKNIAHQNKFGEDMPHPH
Chain of Protein deacetylase HDAC6 (Homo sapiens) (Q9UBN7 whole entry): as above

CC[C@@]1(O)C(=O)OCc2c1cc1n(c2=O)Cc2c-1nc1ccccc1c2/C=N/OCCCCCC(=O)NCCSSCCNC(=O)/C(Cc1ccc(O)c(Br)c1)=N\O
IC50 (L-428): 600 nM
Activity [1]: 77.62%
Activity (MM473 [2]): 6.2%
Activity [3]: 2.6%
Activity [4]: 67.8%
IC50 (A2780): 220 nM
IC50 (Histone deacetylase 1): 150 nM
Activity (MM473 [5]): 9.9%
Activity [6]: 15.7%
IC50 (cells [7]): 130 nM
Activity (MM473 [8]): 11%
IC50 (HT-29): 660 nM
Activity [9]: 16.5%
IC50 (DG-75): 8400 nM
IC50 (cells [10]): 35 nM
Activity (MM473 [11]): 79.3%
IC50 (NCI-H460): 170 nM
IC50 (MM473 [12]): 1900 nM
IC50 (DU-145): 110 nM
Activity (MM473 [13]): 13.1%
Activity (MM473 [14]): 83.5%
Activity (MM473 [15]): 3.8%
IC50 (OCI-Ly3): 100 nM
Activity [16]: 20.6%
IC50 (A-431): 180 nM
IC50 (cells [17]): 830 nM
Activity [18]: 19.6%
IC50 [19]: 7.55 nM
IC50 (cells [20]): 300 nM
IC50 (Histone deacetylase 2): 327 nM
Activity (Mus musculus): Non-Toxic
IC50 (JeKo-1): 60 nM
Activity (MM473 [21]): 4.5%
Activity (MM473 [22]): 28%
inhibition in vivo at 90 mg/kg (MM473 [23]): 78%
IC50 (Histone deacetylase 4): Not Active
IC50 (CAPAN-1): 50 nM
inhibition [24]: Active
Activity (MM473 [25]): 14.5%
Activity [26]: 21.2%
IC50 (U2932): 110 nM
IC50 (NB-4): 47 nM
IC50 (HepG2): 760 nM
inhibition [27]: inactive
Activity [28]: 59.2%
IC50 [29]: 709 nM
Activity [30]: 25.4%
Activity [31]: 1.8%
IC50 (KM-H2): 280 nM
Activity (MM473 [32]): 58.97%
Activity (MM473 [33]): 12%
IC50 (HeLa): 470 nM
Activity [34]: 13.1%
IC50 (cells [35]): 4000 nM
